Sampled rows, rich in hits. Any-hit rate of the full collection: about 0.96%.
CIT2-GFP yeast: alters CIT2-GFP fluorescence in TOR pathway yeast screen. S. cerevisiae CIT2-GFP strain, flow cytometry, 3 h; 100 means same as DMSO wells. GFP response vs DMSO, % at 10 µM. 0.065% of 320,000 active;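 active = GFP response relative to DMSO above a set limit, near the screen mean plus 3 SD, cut at about 150% in these data; inconclusive = Fewer than 70 cells measured for a yeast strain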;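 note: ratio of well median GFP fluorescence to mean of DMSO wells on the plate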
MEP2 TOR yeast: alters MEP2-GFP fluorescence in TOR pathway yeast screen | S. cerevisiae MEP2-GFP strain, flow cytometry GFP, 3 h; 100% = DMSO control level | GFP response vs DMSO, % at 10 µM | 0.51% of 330,000 active | AID 2016;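 active = GFP response versus DMSO above a set limit, roughly screen mean plus 3 SD, cut at about 180% in these data; inconclusive = fewer than 70 cells counted for a yeast strain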;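 note: median GFP fluorescence of the barcode-gated MEP2-GFP cells per well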
AGP1 TOR yeast: modulators of TOR pathway AGP1-GFP in S. cerevisiae | GFP response vs DMSO, % at 10 µM | 0.02% of 320,000 active | S. cerevisiae AGP1-GFP multiplex flow cytometry, 3 h; GFP as percent of DMSO wells;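 active = GFP response relative to DMSO above a set limit, near screen average plus 3 SD, cut at about 150% in these data; inconclusive = fewer than 70 cells counted for the yeast strain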;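 note: median GFP channel fluorescence of the gated AGP1 strain per well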
RPL19A-GFP yeast: modulators of TOR pathway RPL19A-GFP in S. cerevisiae | S. cerevisiae RPL19A-GFP strain, flow cytometry, 3 h; active compounds read low | percent response vs DMSO, % at 10 µM | 0.3% of 330,000 active | AID 2025;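 active = percent response vs DMSO below 50%; inconclusive = fewer than 70 events counted for the yeast strain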;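 note: median channel GFP fluorescence of the barcoded RPL19A-GFP strain; lower means less RPL19A-GFP as with rapamycin TOR inhibition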
LAP4-GFP MLPCN: yeast TOR pathway LAP4-GFP modulation. 0.34% of 320,000 active. GFP response vs DMSO, % at 10 µM. S. cerevisiae LAP4-GFP multiplex, flow cytometry GFP, 3 h; median GFP as percent of DMSO wells;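 active = GFP response vs DMSO above a set limit, about the screen mean plus 3 SD, cut at about 150% in these data; inconclusive = under 70 cell events counted for the yeast strain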
T cell HTS: T cell immune modulators affecting CD8 T cell-vesicle binding. 0.068% of 330,000 active. response (vesicle binding), % at 7 µM. 2C CD8+ T cell-vesicle binding, flow cytometry; active compounds read low;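 active = response, share of CD8 T cells binding vesicles, and their 90th percentile fluorescence all below set limits, cut at about 80% in these data, passing the limit was not always enough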;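 note: values below 100% mean blocked vesicle binding to the CD8+ T cells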
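Incubation: binding step 1.5 h, 37 °C, antibody labelling 20 min, ice; system: murine 2C transgenic CD8+ T lymphocytes; technique: cytometric PE anti-B7-1 and Alexa647 anti-CD8 signals after 1% paraformaldehyde fixation; also added: QL9-charged Drosophila Ld/ICAM-1/B7-1 vesicles; control set: naked versus QL9-loaded vesicles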
Large screens that a line does not name were inactive; [ ] = another dose, or the depositor's remark.

Cc1nc(Cl)c(C(=O)NC(=O)NCc2ccccc2)c(C)c1Cl	T cell HTS 0.0
O=c1[nH]c(CSc2ccccn2)nc2ccccc12	none
O=C(NNC(=S)Nc1ccc(F)cc1)C1[C@H]2CCCC[C@@H]12 (some centres not stated)	none
CC1CCN(c2nc3c(=O)[nH]c(N)nc3n2[C@@H]2O[C@H](CO)[C@@H](O)[C@H]2O)CC1	CIT2-GFP yeast inconclusive, MEP2 TOR yeast active[may fluoresce violet], AGP1 TOR yeast inconclusive
Cc1cc(=O)oc2c3c(cc(OCC(=O)Nc4ccc(CCO)cc4)c12)OC(C)(C)CC3	CIT2-GFP yeast inconclusive, MEP2 TOR yeast 209[may fluoresce violet], AGP1 TOR yeast inconclusive, RPL19A-GFP yeast 41[may fluoresce violet]
O=C(N/N=C/c1ccc(O)cc1)NC12CC3CC(CC(C3)C1)C2	CIT2-GFP yeast inconclusive, MEP2 TOR yeast 351[may fluoresce violet], AGP1 TOR yeast inconclusive, RPL19A-GFP yeast 39[may fluoresce violet]
CC(=O)N(Cc1ccc(Cl)cc1)c1cnccn1	CIT2-GFP yeast inconclusive, MEP2 TOR yeast 293[may fluoresce violet], AGP1 TOR yeast inconclusive
Cc1ccsc1C(=O)N(Cc1nnc(-c2ccccc2Cl)o1)C1CC1	LAP4-GFP MLPCN 164.4
C/C(=N\OCC(=O)NC(C)C)c1cccs1	none
Cc1ccccc1Oc1ncnc2oc(-c3ccccc3)cc12	MEP2 TOR yeast 267 (no result: RPL19A-GFP yeast)
Cc1ccc2nc(NC(=S)NC(=O)c3ccco3)sc2c1	CIT2-GFP yeast inconclusive, AGP1 TOR yeast inconclusive, RPL19A-GFP yeast 39.7[may fluoresce violet]
COc1ccc(C2CC(c3ccccc3)=NN2c2ccc(S(N)(=O)=O)cc2)cc1OC (configuration not stated)	none
CN(CCOc1ccccc1)C(=O)CCc1c[nH]c2ccccc12	none
Cn1cnnc1SCc1ccc(C(=O)N=Nc2c(O)n(C)c3ccccc23)cc1	none
O=C(NCc1ccccn1)c1cc(-c2ccc(Cl)cc2)oc1C(F)(F)F	LAP4-GFP MLPCN 155.2
CCCCNC(=O)c1cnc2n(c1=O)CCS2	T cell HTS 26
CN(C)C(=O)c1ccc(NC(=O)COC(=O)C2(c3ccccc3)CCCC2)cc1	none
O=C(Cc1cccc2ccccc12)Nc1ccccc1	CIT2-GFP yeast inconclusive, MEP2 TOR yeast 235[may fluoresce violet], AGP1 TOR yeast inconclusive, RPL19A-GFP yeast 46[may fluoresce violet]
COc1ccc(CC(NC(C)=O)C(=O)NC2CCN(c3nnnn3-c3ccccc3)CC2)cc1 (configuration not stated)	CIT2-GFP yeast inconclusive, MEP2 TOR yeast 205[may fluoresce violet], AGP1 TOR yeast inconclusive, RPL19A-GFP yeast 30[may fluoresce violet]
O=c1oc2ccccc2c2c1C(c1ccc(Cl)cc1)Nc1ccc3ccccc3c1-2 (configuration not stated)	CIT2-GFP yeast inconclusive, RPL19A-GFP yeast 39.0[may fluoresce violet]
COC(=O)NC(C)N1C(=O)C2C3C=CC(C3)C2C1=O (configuration not stated)	none
O=C(CSc1ccsc1[N+](=O)[O-])NC1CCCC1	CIT2-GFP yeast inconclusive, MEP2 TOR yeast 204[may fluoresce violet], AGP1 TOR yeast inconclusive
CC(C)(C)c1ccc(O)c(/C=N\O)c1	CIT2-GFP yeast inconclusive, MEP2 TOR yeast 452[may fluoresce violet]
CCOc1ccc(NC2=NCC(=O)N2CCc2ccccc2)cc1	none
O=C(c1ccc(F)cc1)c1cc2ccc(O)cc2oc1=O	none
N#CC1=C(N)C2=C(N3CCCCC3)CCCC2C1(C#N)C#N (configuration not stated)	none
O=C(CCNC(=O)c1ccc(Cl)cc1)Nc1ccncc1	none
COc1cc(Cl)c(S(=O)(=O)NCCCn2ccnc2)cc1Cl	none
Cc1ccc(C(=O)Nc2nc(-c3ccccn3)cs2)o1	none
COc1ccccc1NC(=O)Cc1ccsc1	AGP1 TOR yeast inconclusive
C/C(=N\NC(=O)c1nonc1N)c1cccs1	MEP2 TOR yeast 233
CCCC(=O)Nc1ccccc1-c1nnc(SCC)[nH]c1=O	none
CC1(C(=O)OCc2cc(=O)n3cc(Br)ccc3n2)CC1(Cl)Cl (configuration not stated)	LAP4-GFP MLPCN 164.2
CCCn1c(CN2CCN(C(=O)OCC)CC2)nc2cc(NC(C)=O)ccc21	none
O=C(COC(=O)c1ccc(Cl)nc1)Nc1cccnc1Cl	none
C#CCOCCOCCOCCNc1nc(N2CCN(C(=O)CCCCCCCCCCNC(=O)[C@@H](CCSC)n3cc(CCO)nn3)CC2)nc(N2CCN(C(=O)CCCCCCCCCCNC(=O)[C@H](CO)n3cc(CCCCCN)nn3)CC2)n1	none
N#C/C(C(N)=O)=c1/ccc2c(c1)N1C3=C(CCCC3)CC3CCCCC31N=2 (configuration not stated)	LAP4-GFP MLPCN 159.7
NCCCn1c(C(=O)c2ccc(Cl)cc2)c2ccc([N+](=O)[O-])cc2[n+]1[O-]	none
CSc1ccc(NC(=O)Nc2ccc(C(=O)NCC(=O)O)cc2)cc1	none
O=C(COc1ccccc1)Nc1cccc(-c2ccc(N3CCOCC3)nn2)c1	none
COc1ccc(C(=O)NCCCCCCNC(=O)c2ccc(OC)cc2)cc1	none
Cn1c(=O)c2c(ncn2CC(=O)Nc2ccccc2)n(C)c1=O	CIT2-GFP yeast inconclusive, MEP2 TOR yeast 210.1[may fluoresce violet] (no result: AGP1 TOR yeast)
COc1ccc(CCN2C(=O)c3cccnc3C2=O)cc1OC	none
Cc1ccccc1OC1CCN(C(=O)C2CCC(=O)N(C3CCCC3)C2)CC1 (configuration not stated)	LAP4-GFP MLPCN 155.6
C=CCOc1ccc(/C=C/C(=O)OCC(=O)N(C)CC(=O)Nc2ccc(F)cc2)cc1	none
COc1ncnc2c1oc1nc(C(C)C)c3c(c12)CC(C)(C)OC3	MEP2 TOR yeast 531[may fluoresce violet], RPL19A-GFP yeast 44[may fluoresce violet] (no result: CIT2-GFP yeast)
CCN(CC)S(=O)(=O)c1ccc2c(c1)c(=O)c(C(=O)N1CCN(c3ccccn3)CC1)cn2C	CIT2-GFP yeast inconclusive, MEP2 TOR yeast 211[may fluoresce violet], AGP1 TOR yeast inconclusive
Cc1ccc(-c2c(C)sc3ncn(CC(=O)N4CCOCC4)c(=O)c23)cc1C	none
COc1c(O)c(=O)n2c3ccccc3c3ccnc1c32	CIT2-GFP yeast inconclusive, MEP2 TOR yeast 211[may fluoresce violet], RPL19A-GFP yeast 24[may fluoresce violet]
Cc1cccc(N(C(=O)c2snc(C(N)=O)c2N)C(C(=O)NCC2CCCO2)c2ccc(N(C)C)cc2)c1C (configuration not stated)	T cell HTS 0.0
O=c1cc(C(F)(F)F)[nH]c(=S)n1-c1ccccc1	none
COC(=O)Cn1c(=O)c2c(nc(Br)n2Cc2ccccc2Cl)n(C)c1=O	CIT2-GFP yeast inconclusive, MEP2 TOR yeast 265.3[may fluoresce violet], RPL19A-GFP yeast 36.2[may fluoresce violet]
